Compound activity: PubChem, several laboratories
Shown is part of a subset that was picked to be rich in hits.
UPR CHOP act: activators of apoptotic arm of unfolded protein response (CHOP); hit rate 0.34% among 330,000; activation, % at 10 µM; AID 449763; CHO-CHOP luciferase reporter, UPR activation, luminescence; percent of tunicamycin response over DMSO baseline;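 active = at 10 µM dose, activation of 40% or more, normalized to positive control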
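Test system: CHO-CHOP cells, stable luciferase reporter of PERK-eIF2a-CHOP signalling | Quantity: 500 CHO-CHOP cells per well | Buffer or medium: F12 plus 10% serum | Compound dosing: 10 µM single point, 0.5% DMSO | Schedule: 6 h compound treatment, 37 °C | Signal: Luciferase luminescence | Control set: Tunicamycin high control, DMSO low control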
L major viab: Leishmania major promastigote growth inhibition | Leishmania major promastigotes, resazurin fluorescence viability | inhibition, % at 10 µM | hit rate 9% among 200,000; in the data active = inhibition above about 50%;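 also: promastigotes grown with compound for 44 hours at 28 °C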
UPR XBP1 act: activators of adaptive arm of unfolded protein response (XBP1); activation, % at 20 µM; CHO-XBP1 luciferase reporter, IRE1-XBP1 UPR activation, luminescence; percent of tunicamycin response, DMSO as zero; hit rate 0.33% among 330,000;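 active = versus positive control, 20 µM dose yields 30% or more activation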
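assay system = CHO-XBP1 luciferase reporter cells | amount = 1000 cells/well | buffer or medium = F12 plus 10% FBS | compound dosing = single point, 20 µM final compound, 1% DMSO | incubation = 16-18 h cell attachment at 37 °C, then 6 h compound exposure | detection = Steady-Glo luminescence read | controls = tunicamycin 10 µg/mL and vehicle-only wells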
CHOP inh: blocks CHOP induction under ER stress; AID 2732; CHO-K1 CHOP-promoter luciferase, tunicamycin-induced, 15-18 h; hit rate 3.8% among 220,000; inhibition, % at 10 µM;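 active = compounds that reduced the stress-induced luciferase reporter signal by more than about 70% of percent inhibition, limit read from the data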
Dynein transport: dynein cargo transport inhibition | hit rate 0.47% among 220,000 | 3617.4 mouse cells, GR-EGFP nuclear translocation imaging; test concentration mostly 20 µM; stimulated with dexamethasone, 1 µM; stronger effect = lower value | z-score, hits read low;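 active = plate z-score of nuclear minus cytoplasmic receptor signal below a set negative limit, without overly bright fluorescence or cell loss, cut at about -3.5 in these data, passing the limit was not always enough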;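 also: z-score of nuclear minus cytoplasmic ring GR-EGFP intensity difference per well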
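Buffer or medium: tet-free, stripped-serum medium; Also added: dexamethasone, 1.0 µM final; Technique: high-content fluorescence imaging after fixation; Times: 48 h induction, 1 h compound, 30 min dex at 37 °C; Read-out: per-cell GR-EGFP intensity, nucleus versus surrounding cytoplasmic ring, well-averaged.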
T cruzi repl: T. cruzi replication inhibition; T. cruzi beta-gal in NIH3T3, luminescence, 90 h; hit rate 1.4% among 300,000; inhibition, % (concentration not given with the values); AID 1885;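 active = mean inhibition across valid replicates above about 55%, limit read from the data; inconclusive = mean below that limit but half or more replicates reach it; inactive = mean below it, under half of replicates reach it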;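 also: signal also drops with host cell toxicity which is not excluded here; higher percent means less beta-gal luminescence so fewer parasites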
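Assay system: NIH/3T3 host cells with β-galactosidase reporter T. cruzi; input: 5,000 host fibroblasts per well; compound: single 50 nL compound addition per well in DMSO; timing: ≥90 h infection period, 3 h prior cell attachment; measured by: GalScreen β-gal luminescence, detergent lysis, 60 min; evaluation: percent inhibition of parasite-derived β-gal signal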
A number is an active result; - = inactive; ? = inconclusive; . = not tested or not shown; ! = repeats disagree.

SMILES	UPR CHOP act	L major viab	UPR XBP1 act	CHOP inh	Dynein transport	T cruzi repl
Cc1cccc(N(CC(=O)NCCSc2ccccn2)S(=O)(=O)c2ccccc2)c1	-	57	-	-	-	-
COc1cccc(/C=N/Nc2cc(-n3nc(C)cc3-c3ccccc3)ncn2)c1O	-	67	-	92	-	-
CCc1ccc2[nH]c(=O)c(CN(Cc3ccccc3OC)C(=O)Nc3ccccc3OC)cc2c1	-	-	-	71.1	-	61.7
CCOC(=O)N1CCC(NCCNC(=O)c2ccc(F)c(F)c2)CC1	-	.	-	.	.	.
COc1ccc(/C=C2\SC(=O)N(CCCC(=O)Nc3cc(Cl)ccc3C(=O)O)C2=O)cc1	-	.	-	.	.	.
COc1ccccc1S(=O)(=O)Nc1cc(C)nn1-c1ccc(C)cc1	-	.	-	.	.	-
c1ccc2c(c1)oc1c(Nc3ccc(CN4CCOCC4)cc3)ncnc12	-	89	-	-	-	-
Cn1c(=O)[nH]c(=O)c2c1nc1n2CCCN1Cc1ccccc1	-	.	-	-	-	-
CC(C)(C)n1nnnc1C(c1cccs1)N(Cc1cccnc1)Cc1ccco1 (configuration not stated)	-	79.1	-	-	-	-
Cc1ccc(-c2cc3nc(-c4ccccc4)cc(N)n3n2)cc1	-	-	-	77.7	-	-
Cc1cccc(OC(C)C(=O)N/N=C\c2ccncc2)c1 (configuration not stated)	-	-	-	-	-	-
Cc1ccc(S(=O)(=O)N[C@H](C(=O)Oc2ccc3c(C(F)(F)F)cc(=O)oc3c2)c2ccccc2)cc1	-	-	-	75	-	-
CSCCC(NC(=O)c1ccccc1)C(=O)NCCCSc1ccccc1 (configuration not stated)	-	.	-	.	.	.
O=C(c1ccc(S(=O)(=O)N2CCCC2)cc1)N1CCN(Cc2ccc3c(c2)OCO3)CC1	-	93.8	-	-	-	-
Cc1cc(S(=O)(=O)NCCCN2CCOCC2)c(Cl)cc1Cl	-	.	-	.	.	-
O=C(CSc1nnc(-c2ccc(Cl)cc2)n1Cc1ccco1)c1cccs1	-	80.1	-	-	-	-
CCCCn1c(CN2CCN(C)CC2)nc2ccccc21	-	61	-	-	-	-
COc1cc(C)c(Cl)cc1S(=O)(=O)NCCCN1CCOCC1	-	85.5	-	-	-	-
Cc1cc(C)c(C#N)c(SCC(=O)Nc2nnc(-c3ccccc3)s2)n1	-	-	-	-	-	55.0
CCCc1cc(=O)[nH]c(SCC(=O)NC2(C#N)CCCCC2)n1	-	.	-	.	.	.
Cc1cccnc1NC(=O)c1cc2ccccc2oc1=O	-	-	-	90	-	-
COC(=O)N/N=C/c1cc(Br)ccc1O	-	-	-	-	-	-
COc1ccc(N(C)S(=O)(=O)c2ccc3c(c2)NC(=O)CO3)c(OC)c1	-	.	-	.	.	-
CC(C(=O)O)N1CCCCC1 (configuration not stated)	-	.	-	-	-	-
CN1CCN(CCCNC(=O)c2ccc(CSCc3cccc(Cl)c3)o2)CC1	-	99	-	-	-	-
SMILES	UPR CHOP act	L major viab	UPR XBP1 act	CHOP inh	Dynein transport	T cruzi repl
CN1C(=O)N(C)C2(c3ccccc3)Nn3c(s/c(=C/c4ccccc4F)c3=O)=NC12c1ccccc1 (configuration not stated)	-	-	-	71	-	-
COc1ccccc1-n1nnnc1SCC(=O)NCC1CCCO1 (configuration not stated)	-	.	-	.	.	-
CCOC(=O)c1ccc(N=c2sc(C(=O)OC)cc(=O)n2CCCN2CCOCC2)cc1	-	100	-	-	-3.6!	-
CCN(CC)S(=O)(=O)c1ccc(NC(=O)COC(=O)CNC(=O)C2CCCCC2)cc1	-	.	-	.	.	.
Fc1ccc(-n2ncc3c(SCc4cccnc4)ncnc32)cc1	-	-	-	-	-	?
Cc1ccccc1C1c2[nH]c3ccccc3c2CCN1Cc1cccn1-c1ncccn1 (configuration not stated)	-	.	-	-	-	55
COc1cc2[nH]c(=S)nc(NCCc3ccc(C)cc3)c2cc1OC	.	97.3	.	-	-	.
O=C(Nc1ccc(N2CCCCC2)cc1)c1ccc([N+](=O)[O-])o1	-	.	-	.	.	-
CCN1CCN(c2cc(C)c3cc(NC(=S)NCc4cccs4)ccc3n2)CC1	-	99.1	-	-	-	-
CCC(C)NCCCOc1cc(Cl)ccc1Cl (configuration not stated)	-	100	-	-	-	-
Cc1ccc2nc(N/N=C/c3ccco3)cc(C)c2c1	-	62	-	-	-	-
COc1ccc(CN(C)CC(=O)Nc2cccc(S(=O)(=O)N(C)c3ccccc3)c2)c(OC)c1	-	.	-	.	.	.
CC(C)OC(=O)c1cc2c(ccn2C)n1CC(=O)N(Cc1ccccc1)c1ccc(F)cc1	-	99	-	71	-	-
COc1ccc(/C=N/NC(=O)COc2cccc3cccnc23)cc1OC	-	-	-	-	-	-
Cc1nc(NCCc2ccccc2)c2oc3ccccc3c2n1	-	90	-	76	-	-
COc1ccc(N=C(C)C2=C(O)c3ccccc3C2=O)cc1	-	56	-	-	-	-
CC(NC(=O)Cn1ncc(Cl)c(Cl)c1=O)C12CC3CC(CC(C3)C1)C2 (configuration not stated)	.	100	.	109	-	-
COc1ccc(C(=O)NCCCN2CCOCC2)cc1	-	.	-	.	.	-
CCOC(=O)C1(CCOc2ccccc2)CCN(CC(O)CO)CC1 (configuration not stated)	-	.	-	.	.	-
Cc1nc2ccc(-c3nc4ccccc4o3)cc2[nH]1	-	72	-	-	-	-
CC1CN=C(NC(=O)c2cccc([N+](=O)[O-])c2)S1 (configuration not stated)	-	.	-	.	.	-
Cc1ccccc1CSCC(=O)c1c(N)n(CC(C)C)c(=O)n(C)c1=O	-	-	-	81	-	-
CCOC(=O)C(C)Oc1ccccc1C1NC(=O)NC(C)=C1C(=O)Nc1ccc(C)c(C)c1 (configuration not stated)	-	75.8	-	-	-	-
Cc1cc(C)c2cc(CN(Cc3cccnc3)C(=O)c3ccc(F)cc3)c(Cl)nc2c1	-	98	-	-	-	59
CC(=O)Nc1ccc(OS(=O)(=O)c2ccc(C)cc2C)cc1	-	-	-	-	-	-
Cc1nc2ccc(Cl)cc2c(-c2ccccc2Cl)c1CC(=O)O	-	-	-	-	-	-
